In one data set the test system is Plasmodium falciparum. The experiment in a line: Antimalarial activity against chloroquine-resistant Plasmodium falciparum Dd2 assessed as parasite growth inhibition after 72 hrs by SYBR Green 1 assay. In kind it is functional. Conditions: Dd2, 72 h. The procedure, abridged: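 Viability was read by SYBR Green I DNA quantitation and normalized to DMSO-treated untreated controls. IC50 came from nonlinear regression, averaging at least three independent experiments run in triplicate, with standard deviations.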

Data set [1] in a line: Selectivity index, ratio of IC50 for human WI38 cells to IC50 for chloroquine-resistant Plasmodium falciparum Dd2. Particulars: read-out: Ratio IC50. In kind it is toxicity.
Another data set has as its system WI-38. Put plainly: Cytotoxicity against human WI38 cells after 24 hrs by resazurin assay. Particulars: WI-38, 24 h. In general terms: Resazurin is reduced to fluorescent resorufin, in cell work by metabolically active cells.

For 2 compounds, IC50 and selectivity ratio results are on record in ChEMBL document CHEMBL4004786, “Nanomolar Antimalarial Agents against Chloroquine-Resistant Plasmodium falciparum from Medicinal Plants and Their Structure-Activity Relationships” (J Nat Prod, 2017).

For orientation: IC50 means the point on the concentration scale where inhibition reaches its midpoint.

On to `COC(=O)/C(C)=C1\C(=O)[C@H](O)[C@]2(C)C3=C(C[C@@H]4[C@]5(OC(=O)C6=C5C[C@H]5[C@](O)(COC(=O)/C(C)=C/COC(=O)CCC(=O)OC6)[C@H]6C[C@H]6[C@]45C)[C@H]31)[C@H]1C[C@H]12` [SHIZUKAOL B], for which the IC50 in the data set with Plasmodium falciparum came out at 27 nM; with WI-38, 16700 nM. Besides, the selectivity ratio in data set [1] came out at 619.

Turning to `COC(=O)/C(C)=C1\C(=O)[C@H](O)[C@]2(C)C3=C(C[C@@H]4[C@]5(OC(=O)C6=C5C[C@H]5[C@](O)(COC(=O)/C=C(\C)COC(=O)CCC(=O)OC6)[C@H]6C[C@H]6[C@]45C)[C@H]31)[C@H]1C[C@H]12` [SHIZUKAOL F], the values for the half-inhibitory concentration (IC50) in the data set on Plasmodium falciparum and in the data set on WI-38 were 11 nM and 230 nM, respectively. In data set [1], the selectivity ratio amounted to 21.
